PMI act satM6P – increases human PMI activity with near-saturating mannose 6-phosphate | P34949 | coupled PMI enzyme assay, resazurin fluorescence, 20 min; active compounds read high; 1 = untreated enzyme, 0 = substrate-free blank | activation factor at 20 µM | 190,000 tested, 0.34% active | AID 1216;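 active means activation factor of 2 or more at 20 µM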
Target sequence (P34949 whole entry, looked up): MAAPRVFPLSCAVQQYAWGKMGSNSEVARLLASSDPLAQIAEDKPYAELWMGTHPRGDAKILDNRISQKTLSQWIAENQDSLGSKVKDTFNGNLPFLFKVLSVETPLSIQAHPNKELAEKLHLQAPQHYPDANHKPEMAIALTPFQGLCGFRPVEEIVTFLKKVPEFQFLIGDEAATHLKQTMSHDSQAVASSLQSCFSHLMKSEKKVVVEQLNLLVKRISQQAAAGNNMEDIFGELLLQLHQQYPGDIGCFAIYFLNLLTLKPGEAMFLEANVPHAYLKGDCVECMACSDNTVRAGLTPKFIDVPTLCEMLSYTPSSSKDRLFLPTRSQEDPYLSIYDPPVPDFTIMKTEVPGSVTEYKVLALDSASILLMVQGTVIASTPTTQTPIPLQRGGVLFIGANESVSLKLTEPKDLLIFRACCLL
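Test system: human phosphomannose isomerase with PGI, G6PDH, diaphorase coupling enzymes; Amount: PMI at 15 ng/mL final; Reagent: Mannose-6-phosphate 1.0 mM (near-saturating) plus 0.22 mM NADP+; Timing: 20 min, room temperature; Technique: resorufin fluorescence at Ex 544/Em 590 nm; Dosing: 20 µM single dose.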
Lmaj promast – Leishmania major promastigote growth inhibition | Leishmania major promastigotes, resazurin fluorescence viability | inhibition, % at 10 µM | 200,000 tested, 9% active | AID 1063; in the data active means inhibition above about 50%;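 further: promastigotes grown with compound for 44 hours at 28 °C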
PMI act – increases human mannose-6-phosphate isomerase activity | P34949 | purified human PMI, coupled resazurin fluorescence, 20 min; active compounds read high; 1 = vehicle control, 0 substrate-free wells | activation factor at 20 µM | 190,000 tested, 0.005% active | AID 1214;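 active means activation factor of 2 or more at 20 µM, relative to plate controls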
PTEN del growth – PTEN-deleted cell growth suppression; HCT116 PTEN-null viability, CellTiter-Glo, 60 h; active compounds read low; viability, % at 10 µM; 140,000 tested, 1.2% active;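 active means viability at or below a set limit, 4 SD under the median of all tested compounds, cut at about 3.7% in these data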;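 further: PTEN knockout HCT116 line with beta catenin targeted HCT116 as companion control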
bCat KO growth – beta-catenin-lacking colon tumor cell growth suppression; HCT116 beta-catenin knockout viability, CellTiter-Glo, 60 h; active compounds read low; viability, % at 10 µM; 140,000 tested, 1.5% active; AID 818;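 active means viability at or under a set limit, the compound median less 4 SD, cut at about 6% in these data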;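 further: 0% = Hyamine 1622 control at 20 µM and 100% = untreated cell control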
Numbers without * were called inactive; . = no result shown. Rows were chosen to be rich in hits. Some 9.6% of all compounds tested hit in one or more screens of this group.

SMILES | PMI act satM6P | Lmaj promast | PMI act | PTEN del growth | bCat KO growth
COC(=O)c1ccc(-c2ccco2)n1Cc1ccccc1Cl | 1 | -0.4 | 1 | 87.2 | 91.3
Cc1cccc(C)c1NC(=O)CNCC(=O)N(C)C | 1 | -10.5 | 1 | . | .
Cc1cccc(NC(=O)C2Cc3ccccc3CN2C(=O)OCc2ccccc2)c1C (configuration not stated) | 0.9 | 98.2* | 0.8 | 66.5 | 76.1
N#CC1=C(N)C2=CCCC[C@H]2[C@H](c2ccccc2)C1(C#N)C#N | 0.6 | 31.4 | 0.8 | 87.8 | 79.0
COc1cc(S(=O)(=O)N(Cc2ccccc2)CC2CCCO2)ccc1-n1cnnn1 (configuration not stated) | 1 | 7.4 | 1 | . | .
COc1ccc(CNC(=O)CCN2C(=S)NC(C)(C)CC2C)cc1 (configuration not stated) | 1 | 0.6 | 1.1 | . | .
CC(C)(C)c1ccc(-c2nnc(SCCN3C(=O)c4ccccc4C3=O)o2)cc1 | 0.9 | -3.1 | 1 | 91.4 | 101.8
CNC(=S)N(Cc1ccc(OC)cc1)Cc1cc2ccc(C)cc2[nH]c1=O | 0.9 | 5.6 | 0.9 | . | .
CCn1c(SCC(=O)N2c3ccccc3Sc3ccccc32)nc2c1c(=O)n(C)c(=O)n2C | 1 | . | 1 | . | .
COc1ccccc1N(CC(O)Cn1ccnc1C)S(=O)(=O)c1ccc(C)cc1 (configuration not stated) | 1.1 | 0.3 | 1 | . | .
COc1ccc2oc(C(=O)c3ccccc3)c(NC(=O)CN3CCN(C)CC3)c2c1 | 0.9 | 98.0* | 0.9 | 1.6* | 1.4*
O=C(Cn1cnc2ccccc2c1=O)NCCC(=O)N1CCN(c2ccccc2)CC1 | 0.9 | -6.3 | 0.9 | 103.6 | 102.6
O=C(N/N=C/c1ccncc1)c1cc([N+](=O)[O-])cc([N+](=O)[O-])c1 | 0.9 | 95.8* | 0.9 | 96.9 | 99.8
O=C1Nc2ccccc2/C1=C/C(=O)c1cccs1 | 1 | 100.3* | 0.9 | 1.6* | 2.0*
Cc1nc2nc(C)c(CCC(=O)NC(C)c3ccc4c(c3)OCCO4)c(C)n2n1 (configuration not stated) | 1.1 | -3.3 | 1 | 103.4 | 96.4
O=C(c1cc(Cl)ccc1[N+](=O)[O-])n1cnc2ccccc21 | 1 | 55.4* | 1.1 | 95.4 | 100.5
CN(Cc1ccccc1)S(=O)(=O)c1ccc(Cl)c(C(=O)NCCc2ccccn2)c1 | 1.1 | 6.6 | 1.1 | . | .
CCOc1cc(CNCCO)cc(Br)c1OCc1cccs1 | 1 | 100.5* | 0.9 | 51.8 | 63.0
O=C(/C=C/c1ccc(Cl)cc1Cl)N(Cc1ccc(Cl)cc1)C1CCS(=O)(=O)C1 (configuration not stated) | 0.9 | 87.8* | 0.9 | 43.4 | 52.0
O=C(CCC1CCCN(Cc2ccc3c(c2)OCCO3)C1)NCc1ccc(F)c(F)c1 (configuration not stated) | 1 | 73.1* | 0.9 | . | .
O=C(CCc1ccc(Oc2cc([N+](=O)[O-])cc([N+](=O)[O-])c2)cc1)Nc1cccc(Cl)c1 | 0.9 | 100.1* | 0.8 | 81.1 | 85.4
FC(F)(F)c1ccccc1NC(=S)NC1CCN(Cc2ccccc2)CC1 | 0.9 | 75.9* | 0.9 | . | .
COc1ccc(C(=O)COC(=O)CCc2nc3ccccc3[nH]c2=O)cc1Br | 1 | 3.6 | 1 | . | .
Cc1cnc(C(=O)OCC(=O)Nc2ccc(C)c(S(=O)(=O)N3CCCCC3)c2)cn1 | 1 | 0.0 | 1 | 97.9 | 95.0
O=C1CN(C(=O)c2ccccc2)c2ccccc2N1 | 0.9 | -4.3 | 0.9 | 101.3 | 96.0
SMILES | PMI act satM6P | Lmaj promast | PMI act | PTEN del growth | bCat KO growth
COc1ccc(N2CCN(C(=O)CNC(=O)Cn3c(C)cc4ccccc4c3=O)CC2)cc1 | 1 | 7.3 | 1 | 80.7 | 77.3
O=C(CN1CCN(c2ccccc2F)CC1)NC(=O)NCc1ccccc1 | 1.1 | -4.5 | 1.1 | . | .
CCCc1cc(=O)[nH]c(SCC(=O)c2ccc3c(c2)OCCO3)n1 | 1 | 60.9* | 0.9 | 100.3 | 96.4
CC(C)CC(c1nnnn1Cc1cccs1)N1CCN(c2nc3ccccc3s2)CC1 (configuration not stated) | 0.9 | 97.8* | 0.9 | 65.0 | 63.6
COc1ccccc1N1CCN(C(c2cc3cc(C)ccc3[nH]c2=O)c2nnnn2C2CCCC2)CC1 (configuration not stated) | 0.9 | 54.5* | 0.7 | 68.3 | 79.9
Cc1cc2ccccn2c1C(C[N+](=O)[O-])c1ccc(N(C)C)cc1 (configuration not stated) | 0.8 | 88.6* | 1 | 65.4 | 58.9
Cc1cccc(CN2CCN(C(=O)CCc3nnc(C4CCCCC4)o3)CC2)c1 | 1 | 13.6 | 1 | . | .
COc1ccccc1NS(=O)(=O)c1cc(NC(=O)Nc2ccccc2)ccc1N1CCCCC1 | 0.8 | 91.1* | 0.9 | 45.8 | 63.8
COc1ccc(-c2csc(NC(=O)c3ccc(OCC(=O)N4CCOCC4)c(OC)c3)n2)cc1 | 0.8 | 35.8 | 0.6 | 79.7 | 78.5

Screening results (PubChem BioAssay)
